The source of these data is ChEMBL document CHEMBL4007405 (J Med Chem, 2017).

Molecules are shown by their SMILES. Calls of active or inactive are those of the source. The calls are words filed in the database; no cut-off is given here. Positions of bridges follow the written chain, without caps; N, C: chain ends. Residues, ends and D or L forms follow the SMILES beside them.

The target of series [1] is T1, Lethal factor (Bacillus anthracis) (UniProt P15917).
T1 sequence (whole entry): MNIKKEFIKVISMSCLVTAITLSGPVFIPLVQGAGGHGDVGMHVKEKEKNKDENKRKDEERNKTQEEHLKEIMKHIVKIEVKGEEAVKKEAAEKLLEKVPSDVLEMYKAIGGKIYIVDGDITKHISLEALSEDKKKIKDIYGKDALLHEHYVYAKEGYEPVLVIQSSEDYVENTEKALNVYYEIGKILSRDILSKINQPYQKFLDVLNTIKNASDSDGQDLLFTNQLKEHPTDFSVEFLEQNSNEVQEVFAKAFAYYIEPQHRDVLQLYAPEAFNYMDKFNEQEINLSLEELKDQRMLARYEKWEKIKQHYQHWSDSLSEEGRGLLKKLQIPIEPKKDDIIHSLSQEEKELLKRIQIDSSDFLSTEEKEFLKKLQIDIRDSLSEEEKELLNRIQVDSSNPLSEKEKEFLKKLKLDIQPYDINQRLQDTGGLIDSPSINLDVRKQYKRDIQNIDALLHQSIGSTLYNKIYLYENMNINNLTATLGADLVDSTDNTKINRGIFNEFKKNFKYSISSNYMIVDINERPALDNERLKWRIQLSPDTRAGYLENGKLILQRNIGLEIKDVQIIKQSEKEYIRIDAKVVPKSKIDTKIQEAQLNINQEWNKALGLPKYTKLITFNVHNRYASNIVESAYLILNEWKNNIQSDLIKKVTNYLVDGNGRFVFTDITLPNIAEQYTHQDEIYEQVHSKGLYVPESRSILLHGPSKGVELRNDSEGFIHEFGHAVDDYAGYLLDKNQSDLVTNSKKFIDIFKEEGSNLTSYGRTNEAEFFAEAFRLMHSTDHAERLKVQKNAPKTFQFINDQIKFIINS
Nature of the series: Inhibition of Bacillus anthracis lethal factor protease up to 10 uM preincubated for 30 mins prior to addition of substrate containing fluorescent proteins CyPet and YPet measured every 2 mins for 3 hrs by FRET assay. The method, boiled down:
(§1)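 Preincubated with peptide from 1 nM to 10 μM for 30 min at room temperature. CyPet–YPet substrate (LF consensus sequence with (GGS)6 linkers) then added to a final 10 nM. FRET read every 2 min for 3 h with excitation at 405 nm and emission ratio It/I0 at 535 nm. Initial velocities fitted to log(inhibitor)–response with variable Hill slope. Run in triplicate.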

Series [2] has as its target T1, Lethal factor (Bacillus anthracis). Nature of the series: (§2) Inhibition of Bacillus anthracis lethal factor protease preincubated for 30 mins prior to addition of substrate containing fluorescent proteins CyPet and YPet measured every 2 mins for 3 hrs by FRET assay. In short, it runs like this:
as §1

Series [3] addresses T2, Lethal factor (Bacillus anthracis, UniProt P15917).
T2 sequence (P15917 whole entry): T1 sequence (whole entry)
Described as §2. The method, boiled down:
as §1

Series [4] concerns the target T2, Lethal factor.
The next series has as its system HeLa. Nature of the series: Cytotoxicity against human HeLa cells up to 100 uM after 48 hrs by MTT assay. The format is cell-based. The method, boiled down:
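HeLa cells grown in DMEM with 10% FBS, penicillin and streptomycin at 37° C, 5% CO2. About 3 × 10^3 cells per well were seeded for 24 h, washed with PBS, then exposed to peptides in DMEM/10% FBS for 48 h at 37° C. MTT was added for 2 h and formazan dissolved in DMSO. Absorbance read at 595 nm with 670 nm background subtracted.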
For orientation: Formazan colour is commonly taken as a measure of viable cells.

For `CC[C@H](C)[C@@H]1NC(=O)[C@H](CS)NC(=O)[C@H](CCCNC(=N)N)NC(=O)[C@H](CS)NC(=O)[C@H](C(C)C)NC(=O)CNC(=O)[C@H](CCCNC(=N)N)NC(=O)[C@H](CCCNC(=N)N)NC(=O)[C@H](CS)NC(=O)[C@H](CC(C)C)NC(=O)[C@H](CS)NC(=O)[C@H](CCCNC(=N)N)NC(=O)[C@H](CS)NC(=O)[C@H](Cc2ccccc2)NC(=O)CNC(=O)[C@H](CCCNC(=N)N)NC(=O)[C@H]([C@@H](C)O)NC(=O)[C@H](CS)NC1=O` (cyclo(CICTRGFCRCLCRRGVCR)), the inhibition entry in series [1] is “inactive”.

The IC50 is the concentration at which inhibition is half-maximal. Turning to `CC(C)C[C@@H]1NC(=O)[C@@H]2CSSC[C@H](NC(=O)[C@H](CCCNC(=N)N)NC(=O)[C@@H]3CSSC[C@H](NC1=O)C(=O)N[C@@H](CCCNC(=N)N)C(=O)N[C@@H](CCCNC(=N)N)C(=O)NCC(=O)N[C@@H](C(C)C)C(=O)N3)C(=O)N[C@@H](Cc1c[nH]c3ccccc13)C(=O)N[C@H]1CSSC[C@H](NC(=O)[C@H](Cc3ccccc3)NC(=O)CNC(=O)[C@H](CCCNC(=N)N)NC(=O)[C@H]([C@@H](C)O)NC1=O)C(=O)N[C@@H](CCCNC(=N)N)C(=O)N2` (cyclo(CLCRRGVCRCWCTRGFCR); disulfide 1-10, 3-8, 12-17), the inhibition entry in series [2] is “Dose-dependent effect”. This compound also had an IC50 on Lethal factor [3] of 0.205 µM.

In the case of `C[C@@H](O)[C@@H]1NC(=O)[C@@H]2CSSC[C@H](NC(=O)[C@H](Cc3c[nH]c4ccccc34)NC(=O)[C@H](CCCNC(=N)N)NC(=O)[C@H](CCCNC(=N)N)NC1=O)C(=O)N[C@@H](CCCNC(=N)N)C(=O)N[C@H]1CSSC[C@H](NC(=O)[C@H](CCCNC(=N)N)NC(=O)[C@@H]3CSSC[C@H](NC(=O)[C@H](Cc4c[nH]c5ccccc45)NC1=O)C(=O)N[C@@H](CCCNC(=N)N)C(=O)N[C@@H](CCCNC(=N)N)C(=O)N[C@@H](CCCNC(=N)N)C(=O)N[C@@H](Cc1c[nH]c4ccccc14)C(=O)N3)C(=O)N[C@@H](Cc1c[nH]c3ccccc13)C(=O)N2` (cyclo(CRCWCRRRWCRCWCTRRW); disulfide 1-14, 3-12, 5-10), the inhibition result in series [2] is “Dose-dependent effect”.

In the case of `CC[C@H](C)[C@@H]1NC(=O)[C@@H]2CSSC[C@H](NC(=O)[C@H](CCCNC(=N)N)NC(=O)[C@@H]3CSSC[C@H](NC1=O)C(=O)N[C@@H]([C@@H](C)O)C(=O)N[C@@H](CCCNC(=N)N)C(=O)NCC(=O)N[C@@H](Cc1ccccc1)C(=O)N3)C(=O)N[C@@H](CC(C)C)C(=O)N[C@H]1CSSC[C@H](NC(=O)[C@H](Cc3c[nH]c4ccccc34)NC(=O)[C@H](CCCNC(=N)N)NC(=O)[C@H](CCCNC(=N)N)NC(=O)[C@H](CCCNC(=N)N)NC1=O)C(=O)N[C@@H](CCCNC(=N)N)C(=O)N2` (cyclo(CICTRGFCRCLCRRRWCR); disulfide 1-10, 3-8, 12-17), in series [2], the inhibition result is “Dose-dependent effect”.

For the compound `N=C(N)NCCC[C@@H]1NC(=O)[C@H](CCCNC(=N)N)NC(=O)[C@@H]2CSSC[C@H](NC(=O)[C@H](Cc3c[nH]c4ccccc34)NC(=O)[C@H](CCCNC(=N)N)NC1=O)C(=O)N[C@@H](CCCNC(=N)N)C(=O)N[C@H]1CSSC[C@H](NC(=O)[C@H](CCCNC(=N)N)NC(=O)[C@@H]3CSSC[C@H](NC(=O)[C@H](Cc4c[nH]c5ccccc45)NC1=O)C(=O)N[C@@H](CCCNC(=N)N)C(=O)N[C@@H](CCCNC(=N)N)C(=O)N[C@@H](CCCNC(=N)N)C(=O)N[C@@H](Cc1c[nH]c4ccccc14)C(=O)N3)C(=O)N[C@@H](Cc1c[nH]c3ccccc13)C(=O)N2` (cyclo(CRCWCRRRWCRCWCRRRW); disulfide 1-14, 3-12, 5-10), the IC50 on Lethal factor [4] turned out to be 0.25 µM. For the same compound, in series [2], the inhibition entry was “Dose-dependent effect”. The Activity entry in the series on HeLa was “Non-Toxic”.

Regarding `CC[C@H](C)[C@@H]1NC(=O)[C@@H]2CSSC[C@H](NC(=O)[C@H](CCCNC(=N)N)NC(=O)[C@@H]3CSSC[C@H](NC1=O)C(=O)N[C@@H]([C@@H](C)O)C(=O)N[C@@H](CCCNC(=N)N)C(=O)NCC(=O)N[C@@H](Cc1ccccc1)C(=O)N3)C(=O)N[C@@H](CC(C)C)C(=O)N[C@H]1CSSC[C@H](NC(=O)[C@H](Cc3c[nH]c4ccccc34)NC(=O)CNC(=O)[C@H](CCCNC(=N)N)NC(=O)[C@H](CCCNC(=N)N)NC1=O)C(=O)N[C@@H](CCCNC(=N)N)C(=O)N2` (cyclo(CICTRGFCRCLCRRGWCR); disulfide 1-10, 3-8, 12-17), the inhibition entry in series [2] was “Dose-dependent effect”.

For the compound `CC[C@H](C)[C@@H]1NC(=O)[C@@H]2CSSC[C@H](NC(=O)[C@H](CCCNC(=N)N)NC(=O)[C@@H]3CSSC[C@H](NC1=O)C(=O)N[C@@H]([C@@H](C)O)C(=O)N[C@@H](CCC(=O)O)C(=O)NCC(=O)N[C@@H](Cc1ccccc1)C(=O)N3)C(=O)N[C@@H](CC(C)C)C(=O)N[C@H]1CSSC[C@H](NC(=O)[C@H](C(C)C)NC(=O)CNC(=O)[C@H](CCCNC(=N)N)NC(=O)[C@H](CCCNC(=N)N)NC1=O)C(=O)N[C@@H](CCCNC(=N)N)C(=O)N2` (cyclo(CICTEGFCRCLCRRGVCR); disulfide 1-10, 3-8, 12-17), in series [2], the inhibition result is “Dose-dependent effect”. This compound showed a half-maximal inhibitory concentration (IC50) against Lethal factor [3] of 3.5 µM.

As to `CC[C@H](C)[C@@H]1NC(=O)[C@@H]2CSSC[C@H](NC(=O)[C@H](CC(=O)O)NC(=O)[C@@H]3CSSC[C@H](NC1=O)C(=O)N[C@@H]([C@@H](C)O)C(=O)N[C@@H](CCCNC(=N)N)C(=O)NCC(=O)N[C@@H](Cc1ccccc1)C(=O)N3)C(=O)N[C@@H](CC(C)C)C(=O)N[C@H]1CSSC[C@H](NC(=O)[C@H](C(C)C)NC(=O)CNC(=O)[C@H](CCCNC(=N)N)NC(=O)[C@H](CCCNC(=N)N)NC1=O)C(=O)N[C@@H](CCCNC(=N)N)C(=O)N2` (cyclo(CDCLCRRGVCRCICTRGF); disulfide 1-14, 3-12, 5-10), in series [2], the inhibition entry was “Dose-dependent effect”.

Regarding `C[C@@H](O)[C@@H]1NC(=O)[C@@H]2CSSC[C@H](NC(=O)[C@H](Cc3c[nH]c4ccccc34)NC(=O)CNC(=O)[C@H](CCCNC(=N)N)NC1=O)C(=O)N[C@@H](CCCNC(=N)N)C(=O)N[C@H]1CSSC[C@H](NC(=O)[C@H](CCCNC(=N)N)NC(=O)[C@@H]3CSSC[C@H](NC(=O)[C@H](Cc4c[nH]c5ccccc45)NC1=O)C(=O)N[C@@H](CCCNC(=N)N)C(=O)N[C@@H](CCCNC(=N)N)C(=O)N[C@@H](CCCNC(=N)N)C(=O)N[C@@H](Cc1c[nH]c4ccccc14)C(=O)N3)C(=O)N[C@@H](Cc1c[nH]c3ccccc13)C(=O)N2` (cyclo(CRCWCRRRWCRCWCTRGW); disulfide 1-14, 3-12, 5-10), the inhibition entry in series [2] was “Dose-dependent effect”.

On to `CC[C@H](C)[C@@H]1NC(=O)[C@@H]2CSSC[C@H](NC(=O)[C@H](CCCNC(=N)N)NC(=O)[C@@H]3CSSC[C@H](NC1=O)C(=O)N[C@@H]([C@@H](C)O)C(=O)N[C@@H](CCCNC(=N)N)C(=O)NCC(=O)N[C@@H](Cc1ccccc1)C(=O)N3)C(=O)N[C@@H](Cc1c[nH]c3ccccc13)C(=O)N[C@H]1CSSC[C@H](NC(=O)[C@H](Cc3c[nH]c4ccccc34)NC(=O)[C@H](CCCNC(=N)N)NC(=O)[C@H](CCCNC(=N)N)NC(=O)[C@H](CCCNC(=N)N)NC1=O)C(=O)N[C@@H](CCCNC(=N)N)C(=O)N2` (cyclo(CICTRGFCRCWCRRRWCR); disulfide 1-10, 3-8, 12-17), for which the inhibition result in series [2] is “Dose-dependent effect”.

As for `C[C@@H](O)[C@@H]1NC(=O)[C@@H]2CSSC[C@H](NC(=O)[C@H](Cc3ccccc3)NC(=O)CNC(=O)[C@H](CCCNC(=N)N)NC1=O)C(=O)N[C@@H](CCCNC(=N)N)C(=O)N[C@H]1CSSC[C@H](NC(=O)[C@H](CCCNC(=N)N)NC(=O)[C@@H]3CSSC[C@H](NC(=O)[C@H](Cc4c[nH]c5ccccc45)NC1=O)C(=O)N[C@@H](CCCNC(=N)N)C(=O)N[C@@H](CCCNC(=N)N)C(=O)N[C@@H](CCCNC(=N)N)C(=O)N[C@@H](Cc1c[nH]c4ccccc14)C(=O)N3)C(=O)N[C@@H](Cc1c[nH]c3ccccc13)C(=O)N2` (cyclo(CRCWCRRRWCRCWCTRGF); disulfide 1-14, 3-12, 5-10), the inhibition entry in series [2] was “Dose-dependent effect”.
